From ChEMBL document CHEMBL1143315, “Investigation of ketone warheads as alternatives to the nitrile for preparation of potent and selective cathepsin K inhibitors” (Bioorg Med Chem Lett, 2009)

Experiments:
Cathepsin K = Cathepsin K (Homo sapiens, UniProt P43235); test: Inhibition of humanized rabbit cathepsin K
Homo sapiens [1] = species on record: Homo sapiens; test: Selectivity ratio of IC50 for human cathepsin L to IC50 for humanized rabbit cathepsin K
Homo sapiens [2] = species on record: Homo sapiens; test: Selectivity ratio of IC50 for human cathepsin S to IC50 for humanized rabbit cathepsin K
Homo sapiens [3] = species on record: Homo sapiens; test: Selectivity ratio of IC50 for human cathepsin B to IC50 for humanized rabbit cathepsin K
[4] = Half life in rat at 2 to 5 mg/kg, iv; format: ADME, organism-based; set-up: dose 2-5 mg/kg, route intravenous; conditions: in vivo
Method in brief: (§1)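 Rats were given a single IV dose of 2–5 mg/kg in 60% PEG 200. Half-life (t1/2) and clearance (Cl, mL/min/kg) were taken from the plasma profile. Where two distinct phases were seen, separate t1/2a and terminal t1/2b values were calculated.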

[5] = Clearance in rat at 2 to 5 mg/kg, iv; format: ADME, organism-based; set-up: dose 2-5 mg/kg, route intravenous; conditions: in vivo; method in brief: as §1
[6] = Primary phase half life in rat at 2 to 5 mg/kg, iv; format: ADME, organism-based; set-up: dose 2-5 mg/kg, route intravenous; conditions: in vivo, read-out: alphat1/2 (converted); method in brief: as §1
[7] = Terminal half life in rat at 2 to 5 mg/kg, iv; format: ADME, organism-based; set-up: dose 2-5 mg/kg, route intravenous; conditions: in vivo, read-out: beta t1/2 (converted); method in brief: as §1
Rattus norvegicus = species on record: Rattus norvegicus; test: Metabolic stability in rat hepatocytes assessed as compound remaining after 2 hrs

IC50 (Cathepsin K) [nM]	Ratio IC50 (Homo sapiens [1])	Ratio IC50 (Homo sapiens [2])	Ratio IC50 (Homo sapiens [3])	half-life [4] [h]	clearance [5] [mL/min/kg]	half-life [6] [h]	half-life [7] [h]	remaining at 2 h (Rattus norvegicus) [%]	Compound
7.3	40	104	355						CC(C)(F)C[C@H](N[C@@H](c1ccc(-c2ccc(S(C)(=O)=O)cc2)cc1)C(F)(F)F)C(=O)NC1CN(C(N)=O)CC1=O (stereo not given in full)
16	617	114	> 1000						CC(C)(F)C[C@H](N[C@@H](c1ccc(-c2ccc(S(C)(=O)=O)cc2)cc1)C(F)(F)F)C(=O)NC1CCCN(S(C)(=O)=O)CC1=O (stereo not given in full)
6.9	91	3.9	1						CC(C)(F)C[C@H](N[C@@H](c1ccc(-c2ccc(S(C)(=O)=O)cc2)cc1)C(F)(F)F)C(=O)NC1CCN(c2ccccc2S(C)(=O)=O)CC1=O (stereo not given in full)
5.7	621	22	232	0.6	24				CC(C)(F)C[C@H](N[C@@H](c1ccc(-c2ccc(S(C)(=O)=O)cc2)cc1)C(F)(F)F)C(=O)NC1CCN(S(=O)(=O)c2ccccn2)CC1=O (stereo not given in full)
27	158	313	370						CC(C)(F)C[C@H](N[C@@H](c1ccc(-c2ccc(S(C)(=O)=O)cc2)cc1)C(F)(F)F)C(=O)NC1CN(S(C)(=O)=O)CC1=O (stereo not given in full)
9.8	16	159	485						CC(C)(F)C[C@H](N[C@@H](c1ccc(-c2ccc(S(C)(=O)=O)cc2)cc1)C(F)(F)F)C(=O)NC1CNCC1=O (stereo not given in full)
45	152	38	148	1.1	17				COC(=O)NCC(=O)CNC(=O)[C@H](CC(C)(C)F)N[C@@H](c1ccc(-c2ccc(S(C)(=O)=O)cc2)cc1)C(F)(F)F
1.8									CC(C)(F)C[C@H](N[C@@H](c1ccc(-c2ccc(S(C)(=O)=O)cc2)cc1)C(F)(F)F)C(=O)NC1CCCN(S(=O)(=O)c2ccccn2)CC1=O (stereo in doubt; 11) [listing 1 of 2 here]
0.2				6	2				CC(C)(F)C[C@H](N[C@@H](c1ccc(-c2ccc(S(C)(=O)=O)cc2)cc1)C(F)(F)F)C(=O)NC1(C#N)CC1 [ODANACATIB]
4.3				2.8	40				COC(=O)N1CC(=O)C(NC(=O)[C@H](CC(C)(C)F)N[C@@H](c2ccc(-c3ccc(S(C)(=O)=O)cc3)cc2)C(F)(F)F)C1 (stereo not given in full)
	> 1000	54	> 1000						CC(C)(F)C[C@H](N[C@@H](c1ccc(-c2ccc(S(C)(=O)=O)cc2)cc1)C(F)(F)F)C(=O)NC1CCCN(S(=O)(=O)c2ccccn2)CC1=O (stereo in doubt; 10) [listing 1 of 2 here]
7.3	40	104	355						CC(C)(F)C[C@H](N[C@@H](c1ccc(-c2ccc(S(C)(=O)=O)cc2)cc1)C(F)(F)F)C(=O)NC1CN(C(=O)Nc2ccccc2)CC1=O (stereo not given in full)
2					46	0.6	11	56	CC(C)(F)C[C@H](N[C@@H](c1ccc(-c2ccc(S(C)(=O)=O)cc2)cc1)C(F)(F)F)C(=O)NC1CCCN(S(=O)(=O)c2ccccn2)CC1=O (stereo in doubt; 9) [listing 1 of 2 here]
2.6	984	33	> 1000						CC(C)(F)C[C@H](N[C@@H](c1ccc(-c2ccc(S(C)(=O)=O)cc2)cc1)C(F)(F)F)C(=O)NC1CCCN(S(=O)(=O)c2cccc[n+]2[O-])CC1=O (stereo not given in full)
	939	45	> 1000						CC(C)(F)C[C@H](N[C@@H](c1ccc(-c2ccc(S(C)(=O)=O)cc2)cc1)C(F)(F)F)C(=O)NC1CCCN(S(=O)(=O)c2ccccn2)CC1=O (stereo in doubt; 9) [listing 2 of 2 here]
54	> 185	46	> 185						CCOC(=O)N1CCCC(NC(=O)[C@H](CC(C)(C)F)N[C@@H](c2ccc(-c3ccc(S(C)(=O)=O)cc3)cc2)C(F)(F)F)C(=O)C1 (stereo not given in full)
4.2	> 1000	604	> 1000	1.2	67				CC(=O)N1CC(=O)C(NC(=O)[C@H](CC(C)(C)F)N[C@@H](c2ccc(-c3ccc(S(C)(=O)=O)cc3)cc2)C(F)(F)F)C1 (stereo not given in full)
10									CC(C)(F)C[C@H](N[C@@H](c1ccc(-c2ccc(S(C)(=O)=O)cc2)cc1)C(F)(F)F)C(=O)NC1CCCN(S(=O)(=O)c2ccccn2)CC1=O (stereo in doubt; 10) [listing 2 of 2 here]
2.9	197	14	188						CC(C)(F)C[C@H](N[C@@H](c1ccc(-c2ccc(S(C)(=O)=O)cc2)cc1)C(F)(F)F)C(=O)NC1CN(C(=O)c2ccccc2)CC1=O (stereo not given in full)
159	> 63	8	50						CC(C)(F)C[C@H](N[C@@H](c1ccc(-c2ccc(S(C)(=O)=O)cc2)cc1)C(F)(F)F)C(=O)NC1CCCN(S(=O)(=O)Cc2ccccc2)CC1=O (stereo not given in full)
8.3	101	8	2						CC(C)(F)C[C@H](N[C@@H](c1ccc(-c2ccc(S(C)(=O)=O)cc2)cc1)C(F)(F)F)C(=O)NC1CCN(c2ccccc2)CC1=O (stereo not given in full)
3.9	403	29	27						CC(C)(F)C[C@H](N[C@@H](c1ccc(-c2ccc(S(C)(=O)=O)cc2)cc1)C(F)(F)F)C(=O)NC1CN(C(=O)OC(C)(C)C)CC1=O (stereo not given in full)
	681	35	> 1000						CC(C)(F)C[C@H](N[C@@H](c1ccc(-c2ccc(S(C)(=O)=O)cc2)cc1)C(F)(F)F)C(=O)NC1CCCN(S(=O)(=O)c2ccccn2)CC1=O (stereo in doubt; 11) [listing 2 of 2 here]
15	667	36	53						CC(C)(F)C[C@H](N[C@@H](c1ccc(-c2ccc(S(C)(=O)=O)cc2)cc1)C(F)(F)F)C(=O)NC1CN(C(=O)NCc2ccccc2)CC1=O (stereo not given in full)
85				1.3	43				CC(C)(F)C[C@H](N[C@@H](c1ccc(-c2ccc(S(C)(=O)=O)cc2)cc1)C(F)(F)F)C(=O)NC1CN(S(=O)(=O)c2ccccn2)CC1=O (stereo not given in full)
68	> 147	> 6	9						CC(C)(F)C[C@H](N[C@@H](c1ccc(-c2ccc(S(C)(=O)=O)cc2)cc1)C(F)(F)F)C(=O)NC1CN(C(=O)NS(=O)(=O)c2ccccc2)CC1=O (stereo not given in full)
1.6				2.1	53				CCOC(=O)N1CC(=O)C(NC(=O)[C@H](CC(C)(C)F)N[C@@H](c2ccc(-c3ccc(S(C)(=O)=O)cc3)cc2)C(F)(F)F)C1 (stereo not given in full)
9	> 1000	10	364						CCOC(=O)N1CCC(NC(=O)[C@H](CC(C)(C)F)N[C@@H](c2ccc(-c3ccc(S(C)(=O)=O)cc3)cc2)C(F)(F)F)C(=O)C1 (stereo not given in full)
33	236	179	303						CC(C)(F)C[C@H](N[C@@H](c1ccc(-c2ccc(S(C)(=O)=O)cc2)cc1)C(F)(F)F)C(=O)NC1CCCNCC1=O (stereo not given in full)
